Experimental findings from PubChem BioAssay AID623912 (Johns Hopkins Ion Channel Center, 2012) are described below.

Usually IC50 stands for the point on the concentration scale where inhibition reaches its midpoint.

Active and inactive are the calls of the source.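 How the source made its calls: active means peak KCNK3 inhibition above a set limit at some dose, plus a fitted dose-response curve; inactive means no KCNK3 inhibition, or no dose-response curve.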

Chain of Potassium channel subfamily K member 3 (Rattus norvegicus) (O54912 whole entry, looked up): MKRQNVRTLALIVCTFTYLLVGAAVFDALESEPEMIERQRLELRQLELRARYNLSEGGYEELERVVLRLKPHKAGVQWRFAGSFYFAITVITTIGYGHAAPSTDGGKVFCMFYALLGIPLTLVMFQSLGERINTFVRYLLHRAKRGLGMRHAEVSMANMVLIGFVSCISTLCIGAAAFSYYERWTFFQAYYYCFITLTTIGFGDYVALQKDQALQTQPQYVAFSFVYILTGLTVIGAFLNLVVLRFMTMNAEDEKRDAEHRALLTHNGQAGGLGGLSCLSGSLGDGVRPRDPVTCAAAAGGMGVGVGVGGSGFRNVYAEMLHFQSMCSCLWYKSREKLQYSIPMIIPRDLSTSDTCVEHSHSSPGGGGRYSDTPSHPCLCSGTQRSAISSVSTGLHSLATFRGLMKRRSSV

The first assay has as its target Potassium channel subfamily K member 3 (Rattus norvegicus) (UniProt O54912). The assay is described as follows: KCNK3 off-target potassium flux block – cell-based, FluxOR thallium flux, CRC set 2, selectivity assay for KCNK9 inhibitor project, SAR follow-up (AID 623912). The conditions noted are these: KCNK3-expressing cells, FluxOR thallium flux fluorescence. The procedure, abridged: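 Material: tetracycline-induced CHO cells expressing rat KCNK3 potassium channel / Probe or stimulus: Tl+/K+ sulfate stimulus buffer (5x stock) / Dosing: compound concentration-response series / Schedule: 90 min FluxOR loading, 20 min compound, 10+110 s recording / Technique: FluxOR Tl+ flux fluorescence / Read-out: IC50 from normalized flux signal / Replicates: at least duplicate concentration-response curves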
On to `CC(C1CC2CCC1C2)n1c(-c2cccn2C)n[nH]c1=S` (stereo unspecified), for which the IC50 is 1.08 µM.
In the case of `COc1ccccc1C(=O)Nc1cccc(NC(=O)c2ccccc2OC)c1`, the IC50 was 0.00967 µM.
On the same count and under the same terms, under `CCOc1ccccc1NC(=O)c1cccc(NC(=O)c2ccc(OC)cc2)c1` stands 0.3 µM.
On the same count and under the same terms, the same measure for `Cc1cccc(C(=O)Nc2cccc(NC(=O)c3ccc(Cl)cc3)c2)c1`: 0.149 µM; for `CCOc1cccc(NC(=O)c2cccc(NC(=O)C3CCCC3)c2)c1`: 0.491 µM; for `CC(C1CC2CCC1C2)n1c(-c2ccccn2)n[nH]c1=S` (stereo unspecified): 1.3 µM.
Regarding `COc1ccccc1NC(=O)c1cccc(NC(=O)C2CCCC2)c1`, the IC50 is 0.238 µM.
Take `COc1cccc(-c2n[nH]c(=S)n2C(C)C2CC3CCC2C3)c1` (stereo unspecified): the IC50 is 1.29 µM.
Take `O=C(Nc1cccc(NC(=O)c2cccc(F)c2)c1)c1ccccc1`: the IC50 is 0.0442 µM.
Take `COc1ccccc1NC(=O)c1cccc(NC(=O)c2ccccc2)c1`: the IC50 is 0.064 µM.
`COc1ccccc1-c1n[nH]c(=S)n1C(C)C1CC2CCC1C2` (stereo unspecified): the IC50 was 0.102 µM.
Turning to `O=C(Nc1cccc(NC(=O)c2ccccc2)c1)c1ccccc1`, the IC50 was 0.018 µM.
As for `O=C(Nc1cccc(NC(=O)c2cccc(C(F)(F)F)c2)c1)c1ccccc1`, the IC50 was 0.147 µM.
The same measure, in the same setting: the same measure for `COc1ccccc1NC(=O)c1cccc(NC(=O)c2ccccc2C(F)(F)F)c1`: 0.042 µM; for `Cc1cccc(C(=O)Nc2cccc(NC(=O)c3ccccc3Cl)c2)c1`: 0.023 µM; for `Cc1ccccc1C(=O)Nc1cccc(NC(=O)c2ccccc2)c1`: 0.104 µM.
On to `Cc1cccc(C(=O)Nc2cccc(NC(=O)c3ccc(N(C)C)cc3)c2)c1`, for which the IC50 was 0.145 µM.
The same measure, in the same setting: the same measure for `O=C(Nc1cccc(NC(=O)c2ccncc2)c1)c1ccccc1`: 0.249 µM; for `COc1ccccc1C(=O)Nc1cccc(NC(=O)c2ccccc2C(C)C)c1`: 0.007 µM.
For the compound `Cc1cccc(NC(=O)c2ccccc2NC(=O)c2ccccc2)c1`, the IC50 is 1.38 µM.
The same measure, in the same setting: under `Cc1cccc(C(=O)Nc2cccc(NC(=O)c3ccccc3C(C)C)c2)c1` stands 0.328 µM.
Take `Cc1cccc(C(=O)Nc2cccc(NC(=O)c3ccncc3)c2)c1`: the IC50 is 0.027 µM.
The same measure, in the same setting: the same measure for `O=C(Nc1cccc(NC(=O)c2ccccc2C(F)(F)F)c1)c1ccccc1`: 0.13 µM; for `O=C(Nc1cccc(NC(=O)c2cccs2)c1)c1ccccc1`: 0.0294 µM.
For the compound `Cc1cccc(C(=O)Nc2cccc(NC(=O)c3cccc(Cl)c3)c2)c1`, the IC50 was 0.003 µM.
Same read-out and setting: under `CC(C1CC2CCC1C2)n1cnnc1-c1ccco1` (stereo unspecified) stands 0.018 µM; under `Cc1cccc(C(=O)Nc2ccccc2NC(=O)c2ccccc2)c1`, 0.26 µM.
Same read-out and setting: the same measure for `Cc1ccccc1-c1n[nH]c(=S)n1C(C)C1CC2CCC1C2` (stereo unspecified): 0.912 µM.
`CCOc1ccccc1NC(=O)c1cccc(NC(=O)c2ccc(C)cc2)c1`: the IC50 was 0.134 µM.
Turning to `CCOc1ccccc1NC(=O)c1cccc(NC(=O)c2ccccc2OC)c1`, the IC50 was 0.00653 µM.
With `CCOc1ccccc1C(=O)Nc1cccc(NC(=O)c2cccc(C)c2)c1`, the IC50 was 0.00746 µM.
In the case of `COc1ccccc1NC(=O)c1cccc(NC(=O)CC2CCCC2)c1`, the half-inhibitory concentration (IC50) is 0.086 µM.
Same read-out and setting: under `COc1ccccc1C(=O)Nc1cccc(NC(=O)c2ccccc2)c1` stands 0.222 µM.
On the same count and under the same terms, under `COc1ccccc1C(=O)Nc1cccc(NC(=O)c2cccc(C)c2)c1` stands 0.011 µM; under `CC(C1CC2CCC1C2)n1c(-c2ccccc2Cl)n[nH]c1=S` (stereo unspecified), 2.05 µM.
For the compound `CSc1nnc(-c2ccco2)n1C(C)C1CC2CCC1C2` (stereo unspecified), the IC50 was 0.873 µM.
As to `O=C(Nc1cccc(NC(=O)c2cccnc2)c1)c1ccccc1`, the IC50 was 1.29 µM.
The same measure, in the same setting: under `COc1ccc(C(=O)Nc2cccc(NC(=O)c3cccc(C)c3)c2)cc1` stands 1.33 µM.

The assay is the same for the next values; noted with them: KCNK3-expressing cells, FluxOR thallium flux fluorescence; at 3 µM (top of the series).
In the case of `CC(C1CC2CCC1C2)n1c(C2CCOC2)n[nH]c1=S` (stereo unspecified), the “flux ratio, lower = inhibition” value is “inactive”.
Same read-out and setting: under `COc1cccc(Cc2n[nH]c(=S)n2C(C)C2CC3CCC2C3)c1` (stereo unspecified) stands “inactive”; under `CC(C)(C)c1ccc(C(=O)Nc2cccc(NC(=O)c3ccccc3)c2)cc1`, “inactive”.
